{"source": "paper PMC5753398", "about": "(Journal of the American Chemical Society, 2017)", "key": {"[1]": {"system": "Shh-mediated Hedgehog signaling (Gli-controlled Firefly luciferase) in NIH3T3 cells", "assay": "Gli-reporter dual luciferase assay in Shh-N-stimulated NIH3T3 cells", "assay_type": "cell-based, mouse"}, "[2]": {"system": "Shh / Hedgehog pathway activation", "conditions": "read-out: IC50, Shh inhibitory activity in vitro and in cells; similar cell-based assay; cited from earlier work"}, "[3]": {"system": "GST-Shh, GST-Ihh, or GST-Dhh", "assay": "Competition assay for Hh analog selectivity", "assay_type": "binding, human", "conditions": "10 μM robotnikinin + 400 nM FLAG-HL2-m5", "procedure,_shortened": "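Competition format: PBS containing 10 μM competitor plus 400 nM FLAG-tagged macrocyclic peptide (recombinant, E. coli) added to wells coated with GST-Shh, GST-Ihh or GST-Dhh (E. coli BL21(DE3)-expressed, Ni-NTA purified). Wells then developed by HRP anti-FLAG antibody, o-phenylenediamine/urea peroxide substrate (pH 5.0) and A450. Relative affinity = (1 − % inhibition)GST-Hh/(1 − % inhibition)GST-Shh. Triplicate, mean and SD.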"}, "Shh/Patched interaction": {"system": "Shh/Patched interaction", "conditions": "read-out: IC50 for inhibition of the Shh/Patched interaction in vitro; ref 25a; cited from earlier work"}}, "data": [{"compound": "CC1=C2C[C@H]3[C@@H](CC=C4C[C@@H](O)CC[C@@]43C)[C@@H]2CC[C@]12O[C@@H]1C[C@H](C)CN[C@H]1[C@H]2C", "note": "[cyclopamine]", "values": [{"measurement": "Inhibition of Shh-induced luminescence", "setting": "[1]; 10 μM, assay validation", "result": "full inhibition"}]}, {"compound": "c1ccc2c(Oc3nc(Nc4ccc(N5CCOCC5)cc4)c4ncn(C5CCCCC5)c4n3)cccc2c1", "note": "[purmorphamine]", "values": [{"measurement": "Effect on signaling pathway in HL2-m5-treated cells", "setting": "[1]; 5 μM purmorphamine added to cells treated with 10 μM HL2-m5", "result": "restored activation"}]}, {"compound": "O=C(C[C@@H]1C/C=C/CCC(=O)O[C@H](c2ccccc2)CNC1=O)NCc1ccc(Cl)cc1", "note": "[robotnikinin]", "values": [{"measurement": "IC50", "setting": "[2]", "result": "~15", "unit": "µM"}, {"measurement": "Affinity toward Ihh and Dhh relative to Shh", "setting": "[3]", "result": "significantly lower affinity"}]}, {"compound": "Ac-TLDDMEEMDGLSD-NH2 [L2-pep]", "values": [{"measurement": "Inhibitory activity in Gli-reporter assay", "setting": "[1]; concentrations up to 30 μM, identical conditions", "result": "no inhibitory activity"}]}, {"compound": "HHIP370–390: linear HHIP L2-derived peptide from the literature (GDGMITLDDMEEMDGLSDFTG; UniProt Q96QV1 370-390, looked up, fragment)", "values": [{"measurement": "IC50", "setting": "Shh/Patched interaction", "result": 150, "unit": "µM"}]}]}
